# Where a SMILES comes first, the peptide text is derived from it. [ ]: non-standard residue; d: D form. pS = N[C@@H](COP(=O)(O)O)C(=O)O
# Columns and labels:
# [1] = target: T1, 14-3-3σ (Homo sapiens, UniProt P31947); assay: Isothermal titration calorimetry; assay type: binding; conditions: 30 °C, pH 7.6
# T1 sequence (P31947 1-231): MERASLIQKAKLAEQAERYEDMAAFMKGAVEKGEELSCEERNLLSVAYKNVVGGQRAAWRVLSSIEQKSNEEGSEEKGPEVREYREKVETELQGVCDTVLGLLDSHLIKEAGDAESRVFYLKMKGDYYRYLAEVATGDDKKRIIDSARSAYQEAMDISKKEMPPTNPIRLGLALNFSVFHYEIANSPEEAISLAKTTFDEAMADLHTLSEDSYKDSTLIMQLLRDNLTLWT
# How it was run: (§1)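 ITC was run at 30 °C in 20 mM Tris-HCl pH 7.6 with 150 mM NaCl, 0.1 mM EDTA and 2 mM β-mercaptoethanol. 2 μl aliquots of 14-3-3 were injected into a 0.2 ml cell holding the test phosphopeptide: 44 μM peptide titrated with 0.5 mM full-length human 14-3-3γ, or 100 μM peptide titrated with 1 mM 14-3-3σ. Heat of dilution was subtracted before curve fitting. There were at least three repeats with varied concentrations.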
# [2] = target: T2, 14-3-3γ (Homo sapiens, UniProt P61981); assay: Isothermal titration calorimetry; assay type: binding; conditions: 30 °C, pH 7.6
# T2 sequence (P61981 1-247): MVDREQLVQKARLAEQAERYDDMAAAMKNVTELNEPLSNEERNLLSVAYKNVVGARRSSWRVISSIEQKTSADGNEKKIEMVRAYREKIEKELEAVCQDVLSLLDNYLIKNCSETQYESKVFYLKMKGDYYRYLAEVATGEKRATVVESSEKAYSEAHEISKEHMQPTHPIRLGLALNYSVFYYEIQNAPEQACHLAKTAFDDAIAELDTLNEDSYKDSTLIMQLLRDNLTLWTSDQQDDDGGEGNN
# How it was run: as §1
# [3] = target: T1, 14-3-3σ; assay: Fluorescence competition titration; assay type: binding; conditions: equimolar concentration and 7-fold excess of phosphopeptide; 30°C
# [4] = target: T1, 14-3-3σ; assay: AEDANS fluorescence titration of pHSPB6AEDANS by 14-3-3σ; assay type: binding; conditions: excitation at 336 nm, 4.2 µM pHSPB6AEDANS, 30°C
# How it was run: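 Full-length HSPB6 was phosphorylated at Ser16 by PKA in vitro and moved into 20 mM HEPES pH 7.5 with 100 mM NaCl. It was reduced with 20 mM DTT for 20 min at room temperature, desalted, then labelled with a 6-fold molar excess of 1,5-I-AEDANS (1 h room temperature, then overnight at 4 °C), reaching 90% labelling. Human 14-3-3σ(1-231) was added stepwise with 5 min equilibration at 30 °C. Excitation was 336 nm and emission was read at 488 nm. Curves were buffer-corrected and fitted to a quadratic equation.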
# [5] = tested on: 14-3-3; conditions: in vitro; ref Sudnitsyna et al., 2012; cited from earlier work
# [6] = tested on: 14-3-3 dimer; assay: Affinity of pHSPB6 dimer to the 14-3-3 dimer; assay type: binding, human; conditions: Discussion
# [7] = tested on: 14-3-3ζ; conditions: ref Sluchanko et al., 2011; cited from earlier work
compound,measurement,setting,value
CC(C)C[C@H](NC(=O)CNC(=O)[C@@H]1CCCN1C(=O)[C@H](CC(C)C)NC(=O)[C@@H]1CCCN1C(=O)[C@H](C)NC(=O)[C@H](COP(=O)(O)O)NC(=O)[C@H](C)NC(=O)[C@H](CCCNC(=N)N)NC(=O)[C@H](CCCNC(=N)N)NC(=O)[C@H](CC(C)C)NC(=O)[C@@H](N)Cc1c[nH]c2ccccc12)C(=O)N[C@@H](CCCCN)C(=O)O [phosphopeptide 11-23] (H-WLRRA[pS]APLPGLK-OH),stoichiometry of binding (ITC),[1],one peptide per 14-3-3 subunit
same,stoichiometry of binding (ITC),[2],one peptide per 14-3-3 subunit
"pHSPB6^AEDANS: phosphorylated full-length HSPB6 stoichiometrically labeled at its unique Cys46 residue with 1,5-I-AEDANS",14-3-3σ/pHSPB6AEDANS interaction in the presence of phosphopeptide,[3],"resulted in a saturable curve (Fig.2b), suggestive of a retained 14-3-3σ/pHSPB6^AEDANS interaction"
same,fluorescence peak shift upon titration with 14-3-3σ,[4],shifted from 486 to 479 nm
"phosphocofilin: phosphocofilin, 14-3-3 complex partner",direct 14-3-3/phosphocofilin interaction,[5],could not be confirmed in vitro
pHSPB6: phosphorylated small heat shock protein HSPB6 (HSP20),apparent affinity to the 14-3-3 dimer,[6],submicromolar apparent affinity
same,affinity to 14-3-3ζ,[7],micromolar affinity
